Calls of active or inactive are those of the source. The rule behind the calls is not given here.
Key:
[1] = Chemical stability at pH 6.5 incubated for 2 hrs; type: physicochemical; settings: buffer, pH 6.5, 2 h
In short: (§1)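 Compound was held in aqueous buffer at the stated pH for 2 h at 37 °C.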

[2] = system: human P-gp; experiment: Apparent permeability across apical to basolateral side in pig LLC-PK1 cells expressing human P-gp; type: ADME, cell-based, Sus scrofa
In short: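 LLC-PK1 porcine kidney cells transfected with human or mouse P-gp were grown as polarized monolayers on filter membranes. Compound was dosed to the apical side and receiver appearance followed over 3 h at 37 °C. A→B Papp was measured with the P-gp inhibitor zosuquidar present at 1 µM.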

[3] = Chemical stability at pH 10 incubated for 2 hrs; type: physicochemical; settings: buffer, pH 10, 2 h; in short: as §1
[4] = Average drug concentration in mouse plasma at 30 mg/kg, ip measured after 2 hrs; type: ADME, organism-based; settings: read-out: Cave
In short: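 In a time course, mice were injected i.p. with 30 mg/kg in NaCl/DMSO/Tween 80 (80/10/10). Average plasma levels were determined at the stated time points over 24 h.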

[5] = Half-life in Wistar rat at 1 mg/kg, iv measured upto 24 hrs by LC-MS/MS analysis; type: ADME, organism-based; settings: in vivo
In short: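 Male Wistar rats, single dose. i.v. in NMP/0.9% NaCl 30:70; p.o. and i.p. in NMP/HPMC/diisooctyl sulfosuccinate 10:90; 3 per i.v./p.o. group, 6 i.p. K2EDTA plasma sampled 0.083–7 h, plus 24 h for i.v./p.o.; brain and CSF at 1, 2, 7 h (i.p. only). LC-MS/MS, noncompartmental analysis.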

[6] = AUClast in Wistar rat at 10 mg/kg, ip measured upto 24 hrs by LC-MS/MS analysis; type: ADME, organism-based; settings: in vivo
[7] = Phototoxicity in mouse 3T3 cells; type: toxicity, cell-based; settings: nih3t3
[8] = target: T1, Monoglyceride lipase (Rattus norvegicus, UniProt Q8R431); experiment: Inhibition of rat MAGL using native substrate by Rapidfire MS assay
T1 sequence (Q8R431 whole entry): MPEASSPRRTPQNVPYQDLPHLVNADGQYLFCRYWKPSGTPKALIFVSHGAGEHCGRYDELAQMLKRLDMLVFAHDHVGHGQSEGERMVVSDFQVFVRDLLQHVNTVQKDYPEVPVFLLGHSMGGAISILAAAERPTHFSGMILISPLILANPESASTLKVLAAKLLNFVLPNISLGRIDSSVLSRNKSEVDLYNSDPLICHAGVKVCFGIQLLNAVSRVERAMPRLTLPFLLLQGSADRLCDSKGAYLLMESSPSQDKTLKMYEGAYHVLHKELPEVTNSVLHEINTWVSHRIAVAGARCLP

[9] = Clearance in Wistar rat at 1 mg/kg, iv measured upto 24 hrs by LC-MS/MS analysis; type: ADME, organism-based; settings: in vivo
In short: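 Male Wistar rats (N = 3 per group) received a single dose. The i.v. dose was 1 mg/kg in NMP/0.9% NaCl 30:70. The p.o. dose was 5 mg/kg in NMP/HPMC/diisooctyl sulfosuccinate 10:90. Blood was taken into K2EDTA from 0.083 (i.v.) or 0.25 h to 24 h. Plasma was assayed by LC-MS/MS and analysed non-compartmentally.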

[10] = Average drug concentration in mouse plasma at 3 mg/kg, ip measured after 4 hrs; type: ADME, organism-based; settings: in vivo
In short: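 Mice received 3, 10 or 30 mg/kg i.p. The compound was dissolved in DMSO/Tween 80 (1:1) and diluted with 8 parts saline (NaCl/DMSO/TW80 80/10/10). Plasma was taken 4 h after injection and average concentrations reported.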

[11] = target: T2, Monoglyceride lipase (Mus musculus) (UniProt O35678); experiment: In vivo receptor occupancy at MAGL receptor in mouse at 30 mg/kg, ip measured after 4 hrs; type: functional, organism-based
T2 sequence (whole entry): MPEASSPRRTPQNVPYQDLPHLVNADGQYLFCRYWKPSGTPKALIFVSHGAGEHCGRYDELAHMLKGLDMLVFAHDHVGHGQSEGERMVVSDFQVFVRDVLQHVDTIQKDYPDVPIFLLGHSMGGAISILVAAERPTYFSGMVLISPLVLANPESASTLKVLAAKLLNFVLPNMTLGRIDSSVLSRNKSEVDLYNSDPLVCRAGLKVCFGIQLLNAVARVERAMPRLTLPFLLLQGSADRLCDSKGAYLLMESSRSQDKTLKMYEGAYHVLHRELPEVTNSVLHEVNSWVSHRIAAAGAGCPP

[12] = system: Mus musculus; experiment: Antiinflammatory activity in LPS-induced CD-1 mouse neuroinflammation model assessed as decrease in peripheral tissue LCN2 mRNA expression at 30 mg/kg, ip measured after 6 hrs by qRT-PCR analysis; type: functional, organism-based
In short: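 CD-1 mice were dosed with NaCl + vehicle, LPS (5 mg/kg) + vehicle, or LPS + inhibitor at 30 mg/kg i.p. (vehicle NaCl/DMSO/Tween 80, 80/10/10). They were sacrificed 6 h post-compound. LCN2 and IL1b mRNA in peripheral tissue were measured by droplet digital qRT-PCR.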

[13] = system: Mus musculus; experiment: Downregulation of brain AA level in ip dosed mouse measured after 4 hrs; type: functional, organism-based; settings: dose 3-30 mg/kg
In short: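 Mice received 3, 10 or 30 mg/kg i.p. in NaCl/DMSO/Tween 80 (80/10/10) and were sacrificed after 4 h. Arachidonic acid in brain extracts was measured by LC/MS.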

[14] = target: T2, Monoglyceride lipase (Mus musculus); experiment: In vivo receptor occupancy at MAGL receptor in mouse at 30 mg/kg, ip measured after 16 hrs; type: functional, organism-based
In short: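 Mice dosed 30 mg/kg i.p. in NaCl/DMSO/TW80 (80/10/10). Brain proteome was prepared at set time points over 24 h and MAGL occupancy read by activity-based protein profiling.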

[15] = target: T2, Monoglyceride lipase (Mus musculus); experiment: In vivo receptor occupancy at MAGL receptor in mouse at 3 mg/kg, ip measured after 4 hrs; type: functional, organism-based
[16] = system: LLC-PK1; experiment: Substrate activity at human P-gp expressed in LLC-PK1 cells assessed as efflux ratio incubated for 3 hrs; type: cell-based
In short: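 LLC-PK1 porcine kidney cells transfected with human or mouse P-gp, grown as polarized monolayers on filter plates. Compound is dosed apically or basolaterally and transport followed 3 h at 37 °C. Efflux ratio comes from unidirectional Papp; 1 µM zosuquidar defines permeability without P-gp.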

[17] = system: Mus musculus; experiment: Antiinflammatory activity in LPS-induced CD-1 mouse neuroinflammation model assessed as decrease in brain LCN2 mRNA expression at 30 mg/kg, ip measured after 6 hrs by qRT-PCR analysis; type: functional, organism-based
In short: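 CD-1 mice received NaCl + vehicle, LPS (5 mg/kg) + vehicle, or LPS + inhibitor at 30 mg/kg i.p. The vehicle was NaCl/DMSO/Tween 80, 80/10/10. Mice were killed 6 h after compound dosing. LCN2 and IL1b mRNA in cortical brain lysates were quantified by droplet digital qRT-PCR.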

[18] = target: T3, Monoglyceride lipase (Rattus norvegicus) (UniProt Q8R431); experiment: Binding affinity to rat MAGL assessed as dissociation rate constant by SPR analysis
T3 sequence (whole entry): T1 sequence (Q8R431 whole entry)
In short: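 Human or rat MAGL was immobilized by amine coupling without ethanolamine quenching. Runs were done at 18 °C in 10 mM HEPES, 150 mM NaCl, 0.05% P20, 50 µM EDTA, pH 7.4, with 1% DMSO. Single-cycle kinetics used five concentrations, top 1 µM in 2-fold steps, at 30 µL/min, giving kon, koff and Kd.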

Stability [1]	Papp A→B [2] [×10⁻⁶ cm/s]	Stability [3]	concentration at 2 h [4] [µM]	half-life [5] [h]	AUC(0-t) at 24 h [6] [ng·h/mL]	IC50 [8] [nM]	clearance [9] [mL/min/kg]	Cave [10] [µM]	Activity [11] [%]	Activity [14] [%]	Activity [15] [%]	K [18]	SMILES	Activity [7]	Activity [12]	Activity [13]	Ratio [16]	Activity [17]
Stable	17.6	Stable	42	5.1	40200	71	4.6	1.901	–	–	–	–	O=C1CO[C@H]2CCN(C(=O)N3CCC(Cc4ccc(C(F)(F)F)cc4)CC3)C[C@H]2N1 [listing 1 of 2 here]	Non-Toxic	–	–	–	–
–	–	–	–	–	–	–	–	–	93	60	49	16.8 10^-3/s	O=C1CO[C@H]2CCN(C(=O)N3CCC(Cc4ccc(C(F)(F)F)cc4)CC3)C[C@H]2N1 [listing 2 of 2 here]	–	inactive	Dose-Dependent Effect	2.4	Active

Reference: ChEMBL document CHEMBL6127097, “Structure-Guided Discovery of cis-Hexahydro-pyrido-oxazinones as Reversible, Drug-like Monoacylglycerol Lipase Inhibitors” (J Med Chem, 2024)
